Experimental findings from ChEMBL document CHEMBL1212938, “Inhibition of mycobacterial replication by pyrimidines possessing various C-5 functionalities and related 2'-deoxynucleoside analogues using in vitro and in vivo models” (J Med Chem, 2010) are described below.

In brackets after ≈: the same amount, converted by molar mass. Activity calls are given as the source filed them. The rule behind the calls is not given here.

The test system of one data set is Bacillus subtilis. The experiment in a line: Antibacterial activity against Bacillus subtilis at 100 ug/ml after 16 to 20 hrs by broth microdilution method. Format: functional, organism-based.
The test system of another data set is Streptococcus pneumoniae. The experiment in a line: Antibacterial activity against Streptococcus pneumoniae at 100 ug/ml after 16 to 20 hrs by broth microdilution method. Format: functional, organism-based.
The subject of another data set is Salmonella typhimurium. The experiment in a line: Antibacterial activity against Salmonella Typhimurium at 100 ug/ml after 16 to 20 hrs by broth microdilution method. It is filed as functional, organism-based. As to conditions: Salmonella enterica subsp. enterica serovar Typhimurium.
In the next data set the test system is Escherichia coli. The data set can be described thus: Antibacterial activity against Escherichia coli at 100 ug/ml after 16 to 20 hrs by broth microdilution method. Format: functional, organism-based.
For the next data set, the system named is Proteus vulgaris. The experiment in a line: Antibacterial activity against Proteus vulgaris at 100 ug/ml after 16 to 20 hrs by broth microdilution method. Format: functional, organism-based.
Another data set concerns Pseudomonas aeruginosa. The experiment in a line: Antibacterial activity against Pseudomonas aeruginosa at 100 ug/ml after 16 to 20 hrs by broth microdilution method. It is filed as functional, organism-based.
Data set [1] deals with Staphylococcus epidermidis. The data set can be described thus: Antibacterial activity against Staphylococcus epidermidis after 16 to 20 hrs by broth microdilution method. It is filed as functional. The method, boiled down:
(§1)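 Broth microdilution MIC. Exponentially growing bacteria diluted in sterile liquid medium to a final inoculum of 1 × 10⁴ CFU/mL, cultured with serial compound dilutions for 16-20 h. MIC taken as the lowest inhibitory concentration.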

The subject of data set [2] is Staphylococcus aureus. The data set can be described thus: Antibacterial activity against Staphylococcus aureus after 16 to 20 hrs by broth microdilution method. Format: functional. The method, boiled down: as §1
For data set [3], the system named is Streptococcus pyogenes. The experiment in a line: Antibacterial activity against Streptococcus pyogenes after 16 to 20 hrs by broth microdilution method. It is filed as functional. The method, boiled down: as §1
In data set [4] the test system is Enterococcus faecalis. The data set can be described thus: Antibacterial activity against Enterococcus faecalis after 16 to 20 hrs by broth microdilution method. Format: functional. Summed up:
as §1

The subject of data set [5] is Listeria monocytogenes. The data set can be described thus: Antibacterial activity against Listeria monocytogenes after 16 to 20 hrs by broth microdilution method. Format: functional. Summed up:
as §1

Data set [6] relates to Mycobacterium tuberculosis. The data set can be described thus: Antitubercular activity against Mycobacterium tuberculosis H37Ra after 6 days by microplate alamar blue assay. Format: functional. As to conditions: 144 h. The method, boiled down: (§2)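 MABA run in 7H9GC medium, with drug diluted from DMSO stocks made at 100× the highest final concentration. Final levels were 100, 50, 10, 5, 2.5 and 1 μg/mL in triplicate, and the experiment was done three times. Inoculum was 2.5 × 10⁵ CFU/mL final. Alamar Blue plus Tween-80 was added once bacteria-only control wells turned pink, from day 6 on, and plates were read visually and by fluorescence after 24 h. Visual MIC is the lowest concentration preventing the blue-to-pink change. Mean percent inhibition was taken relative to bacteria-only and medium-only wells.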

For data set [7], the system named is Mycobacterium tuberculosis. The experiment in a line: Antitubercular activity against Mycobacterium tuberculosis H37Ra at 100 ug/ml after 6 days by microplate alamar blue assay. It is filed as functional. As to conditions: 144 h. Summed up: as §2
In data set [8] the test system is Mycobacterium tuberculosis. The experiment in a line: Antitubercular activity against Mycobacterium tuberculosis H37Ra at 50 ug/ml after 6 days by microplate alamar blue assay. The settings on record: 144 h. Format: functional. The method, boiled down:
as §2

Data set [9] deals with Mycobacterium tuberculosis. The experiment in a line: Antitubercular activity against Mycobacterium tuberculosis H37Ra at 10 ug/ml after 6 days by microplate alamar blue assay. It is filed as functional. As to conditions: 144 h. The method, boiled down:
as §2

In data set [10] the test system is Mycobacterium tuberculosis. The experiment in a line: Antitubercular activity against Mycobacterium tuberculosis H37Ra at 2.5 to 5 ug/ml after 6 days by microplate alamar blue assay. It is filed as functional. The method, boiled down:
as §2

A short description of data set [11]: Cytotoxicity against human HuH7 cells assessed as cell viability after 2 days by XTT assay. It is filed as cell-based, Huh-7. As to conditions: huh-7, 48 h. The method, boiled down: (§3)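 Huh-7 cells seeded at 1 × 10⁵ cells/well and left to attach 6-8 h. Medium then replaced with compound at 200, 100, 50, 10 or 1 μg/mL, with a DMSO control, and incubated 2 days at 37 °C. Viability by XTT, absorbance read at 450-500 nm.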

Data set [12] concerns Mycobacterium tuberculosis. The experiment in a line: Antitubercular activity against Mycobacterium tuberculosis H37Ra infected in BALB/c mouse assessed as reduction of CFU counts in lungs at 50 mg/kg, ip administered 5 days after infection for 25 days measured after 3 days last dose. It is filed as functional, organism-based. On the set-up: dose 50 mg/kg. The method, boiled down: (§4)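 Female BALB/c mice, 5–6 weeks old, were infected iv via the tail vein with about 2.5 × 10⁵ CFU of H37Ra in PBS, 5 per group. From day 5, drug was given ip at 50 mg/kg, 5 days/week, for 25 treatment days, in 10% DMSO–saline or poly(ethylene glycol) methyl ether. Controls received diluent only. Three days after the last dose, lung, liver and spleen homogenates were plated on 7H11 agar at 37 °C for up to 4 weeks. Colony counts were done blinded.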

The subject of data set [13] is Mycobacterium tuberculosis. The data set can be described thus: Antitubercular activity against Mycobacterium tuberculosis H37Ra infected in BALB/c mouse assessed as reduction of CFU counts in liver at 50 mg/kg, ip administered 5 days after infection for 25 days measured after 3 days last dose. On the set-up: dose 50 mg/kg. It is filed as functional, organism-based. The method, boiled down:
as §4

Data set [14] deals with Mycobacterium tuberculosis. The data set can be described thus: Antitubercular activity against Mycobacterium tuberculosis H37Ra infected in BALB/c mouse assessed as reduction of CFU counts in spleen at 50 mg/kg, ip administered 5 days after infection for 25 days measured after 3 days last dose. Format: functional, organism-based. On the set-up: dose 50 mg/kg. Summed up: as §4

The next data set deals with Mus musculus. The experiment in a line: Toxicity in Mycobacterium tuberculosis H37Ra infected in BALB/c mouse assessed as adverse effect at 50 mg/kg, ip administered 5 days after infection for 25 days. Format: organism-based. On the set-up: dose 50 mg/kg, route intraperitoneal. As to conditions: in vivo. Summed up:
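BALB/c mice infected with H37Ra were given 50 mg/kg ip in 10% DMSO–saline from day 5 post-infection, 5 days/week, over 25 treatment days. They were monitored for weight loss and behavioural changes and examined by gross necropsy after euthanasia.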

The nature of data set [15]: Cytotoxicity against human HuH7 cells assessed as cell viability at 200 ug/ml after 2 days by XTT assay. As to conditions: huh-7, 48 h. Format: cell-based. The method, boiled down:
as §3

The nature of data set [16]: Cytotoxicity against human HuH7 cells assessed as cell viability at > 200 ug/ml after 2 days by [3H]thymidine incorporation assay. Format: cell-based. As to conditions: huh-7, 48 h.
Data set [17] deals with Staphylococcus aureus. The data set can be described thus: Antibacterial activity against Staphylococcus aureus at 100 ug/ml after 16 to 20 hrs by broth microdilution method. Format: functional, organism-based.
Data set [18] deals with Staphylococcus epidermidis. The experiment in a line: Antibacterial activity against Staphylococcus epidermidis at 100 ug/ml after 16 to 20 hrs by broth microdilution method. Format: functional, organism-based.
Data set [19] has as its system Enterococcus faecalis. The experiment in a line: Antibacterial activity against Enterococcus faecalis at 100 ug/ml after 16 to 20 hrs by broth microdilution method. Format: functional, organism-based.
The subject of data set [20] is Streptococcus pyogenes. The data set can be described thus: Antibacterial activity against Streptococcus pyogenes at 100 ug/ml after 16 to 20 hrs by broth microdilution method. It is filed as functional, organism-based.
Data set [21] relates to Listeria monocytogenes. The experiment in a line: Antibacterial activity against Listeria monocytogenes at 100 ug/ml after 16 to 20 hrs by broth microdilution method. It is filed as functional, organism-based.

With `CCCCCC#Cc1c[nH]c(=O)[nH]c1=O`, the outcome in the data set on Bacillus subtilis, in the data set with Streptococcus pneumoniae, with Salmonella typhimurium, in the data set with Escherichia coli, in the data set with Proteus vulgaris and with Pseudomonas aeruginosa was inactive. Besides, the MIC90 in data set [1] stood at 10 µg/mL (≈ 48.5 µM); in the data set on Staphylococcus aureus [2] it was 50 µg/mL (≈ 242 µM); with Streptococcus pyogenes [3], 50 µg/mL (≈ 242 µM); in the data set with Enterococcus faecalis [4], 50 µg/mL (≈ 242 µM); against Listeria monocytogenes [5], 50 µg/mL (≈ 242 µM).
Regarding `Nc1nc(=O)n([C@H]2C[C@H](O)[C@@H](CO)O2)cc1C#Cc1ccccn1`, the MIC50 in [6] was 2.5 µg/mL (≈ 7.61 µM). Moreover, the inhibition at 100 µg/mL in data set [7] was 90%. For the same compound, in data set [8], the inhibition at 50 µg/mL is 90%. Also, in data set [9], the inhibition at 10 µg/mL came to 70%. Further, the “inhibition (INH)” value in data set [10] is 50%. Besides, the Activity result (in [11]; with Mus musculus; in [15]; in data set [16]) was “Non-toxic” in each case. Also, the outcome in data set [12], in data set [13] and in [14] was Active. The outcome (with Staphylococcus aureus [17]; in [18]; in the data set on Enterococcus faecalis [19]; in the data set with Bacillus subtilis; in the data set with Streptococcus pneumoniae; in the data set on Streptococcus pyogenes [20]) was inactive. Also, the outcome in the data set with Listeria monocytogenes [21], in the data set with Salmonella typhimurium, in the data set on Escherichia coli, with Proteus vulgaris and in the data set with Pseudomonas aeruginosa was inactive.
